Test results from ChEMBL document CHEMBL4400518, “Synthesis, antimicrobial and cytotoxic activities, and molecular docking studies of N-arylsulfonylindoles containing an aminoguanidine, a semicarbazide, and a thiosemicarbazide moiety” (Eur J Med Chem, 2019).
Converted amounts (≈) assume the structure as drawn.

Assays:
SGC-7901 = assay: Cytotoxicity against human SGC7901 cells measured after 48 hrs by CCK8 assay; assay type: functional, cell-based; conditions: SGC-7901, 48 h
Procedure, shortened: (§1)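 Cells kept in DMEM with 10% FBS and penicillin-streptomycin at 37 °C, 5% CO2. About 1×10^4 cells per well attached for 24 h, then exposed for 48 h to 0.3, 1, 3, 10, 30 and 100 µmol/L of compound, in triplicate wells. CCK-8 added for 3 h, OD read at 450 nm. IC50 is the concentration inhibiting growth by 50%.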

[1] = Selectivity index, ratio of IC50 for HEK293T cells to MIC for Enterococcus faecalis CMCC 29212; assay type: toxicity; conditions: human, read-out: Selectivity Index
[2] = Selectivity index, ratio of IC50 for HEK293T cells to MIC for multidrug-resistant Pseudomonas aeruginosa ATCC BAA-2111; assay type: toxicity; conditions: human, read-out: Selectivity Index
Escherichia coli [3] = assay: Antibacterial activity against multidrug-resistant Escherichia coli ATCC BAA-196 measured after 24 hrs by ELISA; assay type: functional; conditions: ATCC BAA-196, 24 h
Procedure, shortened: (§2)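 Broth serial dilution MIC. Mid-log bacteria in Mueller-Hinton or Tryptone Soya broth, diluted 1000-fold and inoculated at 10^5 CFU/mL. Compounds from DMSO stock, final DMSO ≤0.05%. Incubated 24 h at 37 °C; growth read as absorbance at 630 nm. MIC is the lowest concentration giving complete growth inhibition. Three independent experiments.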

Bacillus subtilis = assay: Antibacterial activity against Bacillus subtilis CMCC 63501 measured after 24 hrs by ELISA; assay type: functional; conditions: CMCC 63501, 24 h
Procedure, shortened: (§3)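 Broth microdilution MIC. Mid-log bacteria in MHB or TSB diluted 1000-fold, inoculated at 10^5 CFU/mL. Compounds added from DMSO stocks; final DMSO at most 0.05%. Incubation 24 h at 37 °C. Growth read as absorbance at 630 nm. MIC taken as the lowest concentration giving complete growth inhibition. Three independent experiments.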

[4] = Selectivity index, ratio of IC50 for HEK293T cells to MIC for multidrug-resistant Escherichia coli ATCC BAA-196; assay type: toxicity; conditions: human, read-out: Selectivity Index
[5] = Selectivity index, ratio of IC50 for HEK293T cells to MIC for methicillin-resistant Staphylococcus aureus ATCC 33591; assay type: toxicity; conditions: human, read-out: Selectivity Index
Staphylococcus aureus [6] = assay: Antibacterial activity against methicillin-resistant Staphylococcus aureus ATCC 33591 measured after 24 hrs by ELISA; assay type: functional; conditions: ATCC 33591, 24 h; procedure, shortened: as §2
[7] = Cytotoxicity against human A590 cells measured after 48 hrs by CCK8 assay; assay type: functional, cell-based; procedure, shortened: as §1
[8] = Selectivity index, ratio of IC50 for HEK293T cells to MIC for methicillin-resistant Staphylococcus aureus ATCC 43300; assay type: toxicity; conditions: human, read-out: Selectivity Index
[9] = Selectivity index, ratio of IC50 for HEK293T cells to MIC for Streptococcus pneumoniae CMCC 31968; assay type: toxicity; conditions: human, read-out: Selectivity Index
Escherichia coli [10] = assay: Antibacterial activity against Escherichia coli CMCC 44568 measured after 24 hrs by ELISA; assay type: functional; conditions: CMCC 44568, 24 h; procedure, shortened: as §3
[11] = Selectivity index, ratio of IC50 for HEK293T cells to MIC for Streptococcus pyogenes CMCC 32067; assay type: toxicity; conditions: human, read-out: Selectivity Index
[12] = Selectivity index, ratio of IC50 for HEK293T cells to MIC for Escherichia coli CMCC 44568; assay type: toxicity; conditions: human, read-out: Selectivity Index
[13] = Selectivity index, ratio of IC50 for HEK293T cells to MIC for Staphylococcus aureus CMCC(B) 26003; assay type: toxicity; conditions: human, read-out: Selectivity Index
[14] = Selectivity index, ratio of IC50 for HEK293T cells to MIC for Escherichia coli CMCC 25922; assay type: toxicity; conditions: human, read-out: Selectivity Index
Escherichia coli [15] = assay: Antibacterial activity against Escherichia coli CMCC 25922 measured after 24 hrs by ELISA; assay type: functional; conditions: CMCC 25922, 24 h; procedure, shortened: as §3
[16] = Selectivity index, ratio of IC50 for HEK293T cells to MIC for Pseudomonas aeruginosa CMCC 10104; assay type: toxicity; conditions: human, read-out: Selectivity Index
Pseudomonas aeruginosa [17] = assay: Antibacterial activity against multidrug-resistant Pseudomonas aeruginosa ATCC BAA-2111 measured after 24 hrs by ELISA; assay type: functional; conditions: ATCC BAA-2111, 24 h; procedure, shortened: as §2
Staphylococcus aureus [18] = assay: Antibacterial activity against Staphylococcus aureus CMCC(B) 26003 measured after 24 hrs by ELISA; assay type: functional; conditions: CMCC(B) 26003, 24 h; procedure, shortened: as §3
Staphylococcus aureus [19] = assay: Antibacterial activity against methicillin-resistant Staphylococcus aureus ATCC 43300 measured after 24 hrs by ELISA; assay type: functional; conditions: ATCC 43300, 24 h; procedure, shortened: as §2
Pseudomonas aeruginosa [20] = assay: Antibacterial activity against Pseudomonas aeruginosa CMCC 10104 measured after 24 hrs by ELISA; assay type: functional; conditions: CMCC 10104, 24 h; procedure, shortened: as §3
HEK-293T = assay: Cytotoxicity against HEK293T cells measured after 48 hrs by CCK8 assay; assay type: cell-based; conditions: Homo sapiens; procedure, shortened: as §1
[21] = Selectivity index, ratio of IC50 for HEK293T cells to MIC for Pseudomonas aeruginosa CMCC 27853; assay type: toxicity; conditions: human, read-out: Selectivity Index
Streptococcus pneumoniae = assay: Antibacterial activity against Streptococcus pneumoniae CMCC 31968 measured after 24 hrs by ELISA; assay type: functional; conditions: CMCC 31968, 24 h
Streptococcus pyogenes = assay: Antibacterial activity against Streptococcus pyogenes CMCC 32067 measured after 24 hrs by ELISA; assay type: functional; conditions: CMCC 32067, 24 h; procedure, shortened: as §3
[22] = Selectivity index, ratio of IC50 for HEK293T cells to MIC for Staphylococcus aureus CMCC 25923; assay type: toxicity; conditions: human, read-out: Selectivity Index
Enterococcus faecalis = assay: Antibacterial activity against Enterococcus faecalis CMCC 29212 measured after 24 hrs by ELISA; assay type: functional; conditions: CMCC 29212, 24 h; procedure, shortened: as §3
[23] = Selectivity index, ratio of IC50 for HEK293T cells to MIC for Bacillus subtilis CMCC 63501; assay type: toxicity; conditions: human, read-out: Selectivity Index
Pseudomonas aeruginosa [24] = assay: Antibacterial activity against Pseudomonas aeruginosa CMCC 27853 measured after 24 hrs by ELISA; assay type: functional; conditions: CMCC 27853, 24 h; procedure, shortened: as §3
Staphylococcus aureus [25] = assay: Antibacterial activity against Staphylococcus aureus CMCC 25923 measured after 24 hrs by ELISA; assay type: functional; conditions: CMCC 25923, 24 h; procedure, shortened: as §3

Row | Structure (SMILES) | MIC (Escherichia coli [3]) | MIC (Bacillus subtilis) | MIC (Staphylococcus aureus [6]) | MIC (Escherichia coli [10]) | MIC (Escherichia coli [15]) | MIC (Pseudomonas aeruginosa [17]) | MIC (Staphylococcus aureus [18]) | MIC (Staphylococcus aureus [19]) | MIC (Pseudomonas aeruginosa [20]) | MIC (Streptococcus pneumoniae) | MIC (Streptococcus pyogenes) | MIC (Enterococcus faecalis) | MIC (Pseudomonas aeruginosa [24]) | MIC (Staphylococcus aureus [25]) | also measured
1 | Cc1ccc(S(=O)(=O)n2cc(/C=N\NC(=N)N)c3cc(Br)ccc32)cc1 | 1.15 µM (≈ 0.499 µg/mL) | 2.31 µM (≈ 1 µg/mL) | 1.15 µM (≈ 0.499 µg/mL) | 2.31 µM (≈ 1 µg/mL) | 9.24 µM (≈ 4.01 µg/mL) | > 73.9 µM | 2.31 µM (≈ 1 µg/mL) | 1.15 µM (≈ 0.499 µg/mL) | > 296 µM | > 296 µM | > 296 µM | 9.24 µM (≈ 4.01 µg/mL) | > 296 µM | 2.31 µM (≈ 1 µg/mL) | IC50 (SGC-7901): 4 µM; selectivity ratio [1]: 7.95; selectivity ratio [2]: < 0.99; selectivity ratio [4]: 63.9; selectivity ratio [5]: 63.9; IC50 [7]: 15.1 µM; selectivity ratio [8]: 63.9; selectivity ratio [9]: < 0.25; selectivity ratio [11]: < 0.24; selectivity ratio [12]: 31.8; selectivity ratio [13]: 31.8; selectivity ratio [14]: 7.95; selectivity ratio [16]: < 0.25; IC50 (HEK-293T): 73.5 µM; selectivity ratio [21]: < 0.25; selectivity ratio [22]: 31.8; selectivity ratio [23]: 31.8
2 | COc1c(N2CCNC(C)C2)c(F)cc2c(=O)c(C(=O)O)cn(C3CC3)c12 (centres undefined) [GATIFLOXACIN] | 1.33 µM (≈ 0.499 µg/mL) | 5.33 µM (≈ 2 µg/mL) | 0.67 µM (≈ 0.252 µg/mL) | 0.33 µM (≈ 0.124 µg/mL) | 0.33 µM (≈ 0.124 µg/mL) | 2.66 µM (≈ 0.999 µg/mL) | 0.33 µM (≈ 0.124 µg/mL) | 1.33 µM (≈ 0.499 µg/mL) | 5.33 µM (≈ 2 µg/mL) | > 341 µM | > 341 µM | 2.67 µM (≈ 1 µg/mL) | 5.33 µM (≈ 2 µg/mL) | 0.33 µM (≈ 0.124 µg/mL) | –
3 | COc1c(N2C[C@@H]3CCCN[C@@H]3C2)c(F)cc2c(=O)c(C(=O)O)cn(C3CC3)c12 [MOXIFLOXACIN] | 1.25 µM (≈ 0.502 µg/mL) | – | 0.62 µM (≈ 0.249 µg/mL) | 0.31 µM (≈ 0.124 µg/mL) | 0.31 µM (≈ 0.124 µg/mL) | – | 0.31 µM (≈ 0.124 µg/mL) | 1.25 µM (≈ 0.502 µg/mL) | 9.98 µM (≈ 4.01 µg/mL) | > 319 µM | > 319 µM | – | – | 0.31 µM (≈ 0.124 µg/mL) | –
4 | Cc1onc(-c2ccccc2)c1C(=O)N[C@@H]1C(=O)N2[C@@H]1SC(C)(C)[C@@H]2C(=O)O [OXACILLIN] | – | > 319 µM | 19.9 µM (≈ 8.01 µg/mL) | > 319 µM | 319 µM (≈ 128 µg/mL) | – | 0.31 µM (≈ 0.124 µg/mL) | 160 µM (≈ 64.1 µg/mL) | > 319 µM | > 319 µM | > 319 µM | 319 µM (≈ 128 µg/mL) | > 319 µM | 0.31 µM (≈ 0.124 µg/mL) | –
5 | CC1(C)S[C@@H]2[C@H](NC(=O)Cc3ccccc3)C(=O)N2[C@H]1C(=O)O [PENICILLIN G] | – | 383 µM (≈ 128 µg/mL) | > 95.8 µM | > 383 µM | 383 µM (≈ 128 µg/mL) | – | 0.37 µM (≈ 0.124 µg/mL) | 95.8 µM (≈ 32 µg/mL) | 95.8 µM (≈ 32 µg/mL) | > 383 µM | > 383 µM | 383 µM (≈ 128 µg/mL) | > 383 µM | 0.37 µM (≈ 0.124 µg/mL) | –
